Data from paper PMC5601358 (Journal of Medicinal Chemistry, 2017).

Columns and labels:
[1] = target: T1, hA3R stably expressed on CHO cell membranes (Homo sapiens, UniProt P0DMS8); test: [35S]GTPγS binding assay, 2-Cl-IB-MECA-stimulated, Schild analysis; format: biochemical; conditions: for Mode of antagonism: 2-Cl-IB-MECA concentration-effect curves, antagonist at 30-, 100-, 300-fold Ki; for Schild slope: Coincubation with 2-Cl-IB-MECA 30 min, 25 °C
T1 sequence (P0DMS8 1-318): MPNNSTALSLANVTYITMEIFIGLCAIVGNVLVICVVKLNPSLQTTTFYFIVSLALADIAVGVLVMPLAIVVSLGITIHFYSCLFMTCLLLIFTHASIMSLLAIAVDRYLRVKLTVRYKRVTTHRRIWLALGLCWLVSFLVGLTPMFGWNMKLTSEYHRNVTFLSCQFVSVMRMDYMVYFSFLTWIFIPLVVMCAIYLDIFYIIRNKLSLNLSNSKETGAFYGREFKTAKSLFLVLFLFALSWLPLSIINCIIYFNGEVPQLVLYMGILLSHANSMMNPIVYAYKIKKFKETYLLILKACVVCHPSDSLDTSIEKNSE
Outline: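 CHO membranes stably expressing human A3 receptor (15 μg) in 50 mM Tris-HCl, 5 mM MgCl2, 1 mM EDTA, 0.05% BSA, 1 mM DTT, pH 7.4, with 1 μM GDP and 5 μg saponin. Agonist 0.1 nM–10 μM plus ~0.3 nM [35S]GTPγS (final). DMSO ≤0.1%. Basal: untreated membranes; maximum: 10 μM agonist. GF/B filtration, scintillation counting. Curves normalized and combined, n ≥ 3.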

[2] = target: T2, human adenosine A3 receptor (Homo sapiens, UniProt P0DMS8); test: Radioligand competition association assay with [3H]34; format: binding; conditions: for residence time: read-out: RT (residence time)
T2 sequence (P0DMS8 1-318): T1 sequence (P0DMS8 1-318)

[3] = target: T2, human adenosine A3 receptor; test: Radioligand displacement assay with [3H]34; format: binding; conditions: 25 °C, [3H]34, hA3R stably expressed on CHO cell membranes, n ≥ 3

| Mode of antagonism [1] | Schild slope [1] | koff [2] [s⁻¹] | kon [2] [M⁻¹ s⁻¹] | residence time [2] [min] | pKi ± SEM [3] | SMILES |
| --- | --- | --- | --- | --- | --- | --- |
| insurmountable antagonism | 0.9 ± 0.2 | 4.7e-05 | 480000 | 376 ± 58 | – | COc1cccc(Cn2c(=O)n(CC3CC3)c(=O)c3c2nc2cc(OC)ccn23)c1 [Compound 27, 3-(Cyclopropylmethyl)-8-methoxy-1-(3-methoxybenzyl)pyrido[2,1-f]purine-2,4(1H,3H)-dione] |
| – | – | 6.2e-05 | 420000 | 278 ± 45 | – | CCCCCCCn1c(=O)c2c(nc3cc(OC)ccn32)n(Cc2ccccc2)c1=O [Compound 11, 1-Benzyl-3-heptyl-8-methoxypyrido[2,1-f]purine-2,4(1H,3H)-dione] |
| – | – | – | – | – | 8.3 ± 0.1 | C=CCn1c(=O)c2c(nc3cc(OC)ccn32)n(Cc2ccccc2)c1=O [Compound 12, 3-Allyl-1-benzyl-8-methoxypyrido[2,1-f]purine-2,4(1H,3H)-dione] |
| – | – | 8.2e-05 | 230000 | 213 ± 35 | 8.6 ± 0.1 | CCCCCCn1c(=O)c2c(nc3cc(OC)ccn32)n(Cc2ccccc2)c1=O [Compound 10, 1-Benzyl-3-hexyl-8-methoxypyrido[2,1-f]purine-2,4(1H,3H)-dione] |
| – | – | 0.00032 | 850000 | 52 ± 0.3 | – | CCCn1c(=O)c2c(nc3cc(OC)ccn32)n(Cc2ccccc2)c1=O [Compound 1, 1-Benzyl-8-methoxy-3-propyl-1H,3H-pyrido[2,1-f]purine-2,4-dione] |
| – | – | 0.00063 | 430000 | 27 ± 2.6 | 7.7 ± 0.2 | COCCn1c(=O)c2c(nc3cc(OC)ccn32)n(Cc2ccccc2)c1=O [Compound 15, 1-Benzyl-8-methoxy-3-(2-methoxyethyl)-1H,3H-pyrido[2,1-f]purine-2,4-dione] |
| – | – | 6e-05 | 2.8e+06 | 315 ± 105 | – | COc1ccn2c(c1)nc1c2c(=O)n(CC2CC2)c(=O)n1Cc1ccccc1 [Compound 2, 1-Benzyl-3-(cyclopropylmethyl)-8-methoxypyrido[2,1-f]purine-2,4(1H,3H)-dione] |
| – | – | 7.8e-05 | 480000 | 250 ± 72 | – | COc1ccc(Cn2c(=O)n(CC3CC3)c(=O)c3c2nc2cc(OC)ccn23)cc1 [Compound 28, 3-(Cyclopropylmethyl)-8-methoxy-1-(4-methoxybenzyl)pyrido[2,1-f]purine-2,4(1H,3H)-dione] |
| – | – | 0.0006 | 1.1e+06 | 28 ± 2.2 | – | CCCCCn1c(=O)c2c(nc3cc(OC)ccn32)n(Cc2ccccc2)c1=O [Compound 9, 1-Benzyl-8-methoxy-3-pentyl-1H,3H-pyrido[2,1-f]purine-2,4-dione] |
| – | – | 0.0002 | 780000 | 148 ± 102 | – | COc1ccn2c(c1)nc1c2c(=O)n(CC(C)C)c(=O)n1Cc1ccccc1 [Compound 17, 1-Benzyl-3-isobutyl-8-methoxypyrido[2,1-f]purine-2,4(1H,3H)-dione] |
| – | – | 0.00082 | 3e+06 | 20 ± 0.5 | – | COc1ccn2c(c1)nc1c2c(=O)n(CC2CC2)c(=O)n1Cc1ccc(Cl)cc1 [Compound 30, 1-(4-Chlorobenzyl)-3-(cyclopropylmethyl)-8-methoxypyrido[2,1-f]purine-2,4(1H,3H)-dione] |
| – | – | 0.00011 | 550000 | 250 ± 147 | – | COc1ccn2c(c1)nc1c2c(=O)n(CC(C)(C)C)c(=O)n1Cc1ccccc1 [Compound 18, 1-Benzyl-8-methoxy-3-(3-neopentyl)-1H,3H-pyrido[2,1-f]purine-2,4-dione] |
| – | – | – | – | – | 9.2 ± 0.04 | CCc1ccc(Cn2c(=O)n(CC3CC3)c(=O)c3c2nc2cc(OC)ccn23)cc1 [Compound 26, 3-(Cyclopropylmethyl)-1-(4-ethylbenzyl)-8-methoxypyrido[2,1-f]purine-2,4(1H,3H)-dione] |
| surmountable antagonism | 1.0 ± 0.2 | 0.014 | 530000 | 2.2 ± 1.4 | – | COc1ccn2c(c1)nc1c2c(=O)[nH]c(=O)n1Cc1ccccc1 [Compound 5, 1-Benzyl-8-methoxy-1H,3H-pyrido[2,1-f]purine-2,4-dione] |
| – | – | 0.00047 | 820000 | 36 ± 5.5 | – | COc1ccn2c(c1)nc1c2c(=O)n(CC2CC2)c(=O)n1Cc1cccc(Cl)c1 [Compound 29, 1-(3-Chlorobenzyl)-3-(cyclopropylmethyl)-8-methoxypyrido[2,1-f]purine-2,4(1H,3H)-dione] |
| – | – | 5.3e-05 | 100000 | 391 ± 137 | – | COc1ccn2c(c1)nc1c2c(=O)n(CC2CC2)c(=O)n1Cc1ccc(Cl)c(Cl)c1 [Compound 31, 3-(Cyclopropylmethyl)-1-(3,4-dichlorobenzyl)-8-methoxypyrido[2,1-f]purine-2,4(1H,3H)-dione] |
